Test results as given in the RNAGym collection of RNA variant scans (doi:10.1126/science.aae0568).
This sample holds only a part of the variants without activity.

B1: tRNA (parent)
chain: GUUCCGUUGGCGUAAUGGUAACGCGUCUCCCUCCUAAGGAGAAGACUGCGGGUUCGAGUCCCGUACGGAACG

Variants of: B1
Test: yeast fitness relative to wild type (ratio to wild type); higher = fitter; tRNA-Arg(CCU), competitive growth, 37 C, YPD
Procedure, shortened: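 Start and end populations of a pooled competition were compared by 100-nucleotide paired-end sequencing of gene amplicons. The Saccharomyces cerevisiae strains carried tRNA-Arg(CCU) gene variants at the native genomic locus, synthesised with a 3% per-site mutation rate at 69 sites, and competed in YPD at 37°C for 24 hours in six parallel replicates. Darwinian fitness relative to wild type was based on the change in genotype frequencies. Genotypes required ≥ 100 starting reads, and estimates < 0.5 were set to 0.5.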
For C4U C11U U28A C29G G51A G56A G67C, the yeast fitness was no more than 0.5.
C5A U16C A42U A57G showed a yeast fitness of no more than 0.5.
In the case of G12A A20G U26C C29U C31G C33U A42U, the yeast fitness is reported as no more than 0.5.
Variant C5G U13A G23A G38A G48A C60A has a yeast fitness of no more than 0.5.
For C4A G17A C30A, the yeast fitness was no more than 0.5.
Work on A42C G67U yielded a yeast fitness of 0.811.
Variant G17A A45U has a yeast fitness of 0.763.
Work on C11U G39C C55A yielded a yeast fitness of no more than 0.5.
For G18A U26G C55U C60G, the yeast fitness was 0.512.
Work on U2C U8G A20G U32G U35A yielded a yeast fitness of no more than 0.5.
Work on C60G A70C yielded a yeast fitness of 0.66.
C5A G17C A57C A70U gave a yeast fitness of no more than 0.5.
Variant C5A C29G G41A A43U has a yeast fitness of 0.659.
In the case of U7G C22U C49G G50C C66A, the yeast fitness is reported as no more than 0.5.
U28C G51A C55U C66G gave a yeast fitness of 0.553.
Work on A21U A36G A43U U64A yielded a yeast fitness of no more than 0.5.
U13C C31U G58C C61A A69U showed a yeast fitness of no more than 0.5.
U16C C31G G41A G52C C60U C62G C66G gave a yeast fitness of no more than 0.5.
Work on A14G G18A U26A yielded a yeast fitness of no more than 0.5.
With U47A A57U the yeast fitness was 0.655.
Work on C4G G12A C66G yielded a yeast fitness of 0.503.
Work on G18C G23A G25C A37G A43C C55G yielded a yeast fitness of no more than 0.5.
In the case of A20G G51C C61G, the yeast fitness is reported as 0.546.
In the case of A15G A20U A45U U64C, the yeast fitness is reported as 0.593.
C24A A36G A37G A69U showed a yeast fitness of no more than 0.5.
U35A G63C gave a yeast fitness of 0.56.
U26A C61A gave a yeast fitness of 0.656.
Variant G23C U47C C60G has a yeast fitness of no more than 0.5.
U7G U13C A36U G50C U54C gave a yeast fitness of no more than 0.5.
C22G G23C G39A A45C C49U C61U G68A showed a yeast fitness of no more than 0.5.
With U16A A42G the yeast fitness was 0.749.
A15U G18A C27U U35C G41A C49U U53A gave a yeast fitness of 0.603.
For G18C G56A, the yeast fitness was 0.739.
For U19G C22U A70G, the yeast fitness was 0.624.
Variant A15U A45C C49G G58C has a yeast fitness of no more than 0.5.
U3C G9C gave a yeast fitness of 0.712.
Variant U3C U54C has a yeast fitness of 0.873.
U16C G17C gave a yeast fitness of 0.665.
G63A G68C gave a yeast fitness of 0.883.
Variant G25A U35G has a yeast fitness of 0.603.
U26A C55A A57U gave a yeast fitness of no more than 0.5.
U2A A43U gave a yeast fitness of 0.956.
For C24U U47C U59C, the yeast fitness was 0.684.
Work on G39C C46G yielded a yeast fitness of 0.875.
Work on U16G C22G G67C yielded a yeast fitness of 0.709.
Variant G17C C31G has a yeast fitness of 0.634.
For A40U A42U A65C, the yeast fitness was 0.747.
In the case of C34A A36G A65C G68C, the yeast fitness is reported as no more than 0.5.
C31U A37U showed a yeast fitness of 0.744.
Variant U7G C60A A69G has a yeast fitness of no more than 0.5.
For C5A C29A A57G, the yeast fitness was no more than 0.5.
Variant C4U C30G A36U A70C has a yeast fitness of no more than 0.5.
C4A C31U A42U gave a yeast fitness of 0.618.
With U2A G18A G23C A45U the yeast fitness was 0.573.
Variant A36G A65U A70C has a yeast fitness of 0.684.
U16C A21C C49A A57G G58A C66U G68A showed a yeast fitness of no more than 0.5.
In the case of G17C A21U C33G G38A G52A, the yeast fitness is reported as no more than 0.5.
U7G G9A C30G G51C gave a yeast fitness of no more than 0.5.
Variant C49U U64A has a yeast fitness of 0.753.
Work on C30A A36C G52A yielded a yeast fitness of no more than 0.5.
With A40C A43U C61A the yeast fitness was 0.611.
For U3A C24U G39A C55A, the yeast fitness was no more than 0.5.
A15U A20G C27U C66A showed a yeast fitness of no more than 0.5.
For G17A G18A A42C C55U G63C, the yeast fitness was no more than 0.5.
Variant C55A A65C G68A has a yeast fitness of no more than 0.5.
For U2C C49A C62U, the yeast fitness was no more than 0.5.
U3C C30G gave a yeast fitness of 0.677.
Work on A15U A20C G50C yielded a yeast fitness of no more than 0.5.
For U8C C11A G25C C29U A65C A70U, the yeast fitness was no more than 0.5.
With A14C G50A G63C the yeast fitness was 0.522.
Work on C27G C34A G68C yielded a yeast fitness of no more than 0.5.
With A15G A45U A57C A69C the yeast fitness was no more than 0.5.
A15G G56C C66G showed a yeast fitness of no more than 0.5.
With U3C C27U G58C A69C the yeast fitness was 0.793.
Work on C34G G44U C49G C61U A69G yielded a yeast fitness of no more than 0.5.
In the case of G10C C60A C62A, the yeast fitness is reported as 0.529.
For A20G C29U U47G C49U, the yeast fitness was no more than 0.5.
U8G C29U C31U U54G A65U G67A showed a yeast fitness of no more than 0.5.
With C31A A42C C46G the yeast fitness was 0.959.
U19A C27A gave a yeast fitness of 0.775.
Variant G12A C49G has a yeast fitness of 0.943.
With A21C A57G G67A the yeast fitness was no more than 0.5.
G9U C24U U35A A40G C60A G67C showed a yeast fitness of no more than 0.5.
